Source: the RNAGym collection of RNA variant scans (doi:10.1126/science.aae0568)
Fewer inactive variants are shown than the library holds.

B1: tRNA (parent)
chain: GUUCCGUUGGCGUAAUGGUAACGCGUCUCCCUCCUAAGGAGAAGACUGCGGGUUCGAGUCCCGUACGGAACG

Variants of: B1
Assay: yeast fitness relative to wild type (ratio to wild type); higher = fitter; tRNA-Arg(CCU), competitive growth, 37 C, YPD
Outline: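 The tRNA-Arg(CCU) gene variants were made by chemical synthesis with a 3% per-site mutation rate at 69 sites and inserted at the native genomic locus of Saccharomyces cerevisiae. After pooling, the strains were competed in YPD at 37°C for 24 hours in six parallel replicates. Gene amplicons from the start population and each end population were read by 100-nucleotide paired-end sequencing, and Darwinian fitness relative to wild type was taken from genotype frequency changes. Genotypes needed ≥ 100 starting reads, and estimates < 0.5 were set to 0.5.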

Variant	yeast fitness
U32C A40G G41A	≤ 0.5
U7A A42G C55G A57C	≤ 0.5
G39A G52A	0.759
U3G C4G C22U C29U G52C G63A G67U A70C	≤ 0.5
U32G C49U G56A	0.744
U16C C24G C30G A36U C66U	≤ 0.5
A15G C30G A42C A43C C46G A65C	≤ 0.5
G17C C22G C24A C62A	≤ 0.5
U2C G48A G52A	0.623
C4A G10A C31A	≤ 0.5
G9A G10A C24A G44A	≤ 0.5
A42G U64C	0.904
G12C U32G C33G G67C	≤ 0.5
A21U C34G U35C	0.785
G6A G39U	0.79
G50A G51A	0.645
G18C A42U U54A G58C	0.574
C11G A37U C46U G63U	≤ 0.5
U7G A15G	0.913
G18C C34G A45C C66U	0.775
G6A U19G A42G	≤ 0.5
G9A C29A G56C	≤ 0.5
G10C C33G A36C C46A A65U	0.53
G58A A69U	0.986

Variant	yeast fitness
G44A C46U A69C	0.996
U19A C22G C24U C33G A36G	0.581
A20G A40C A42U A43C	≤ 0.5
U19C A70U	0.953
U13C C31A C49G C61G	≤ 0.5
A14C U16A G41C	≤ 0.5
U13C C27A C61A	≤ 0.5
C5A G12C	0.746
C11G U47A G52A G58C G63C C66G	0.664
U32G G63C	0.571
C29U A43U G52C U59A	≤ 0.5
U2C U7A A65U	0.725
C30G C33G C34U A42U A57G A65C	≤ 0.5
C4G U7G C55G	≤ 0.5
C29U C31U C33G U35C	0.588
A14C A15U C27U U32C U35G A70U	≤ 0.5
U2A U35C G38C U47G	≤ 0.5
C4A C5G C24U G25A A57U	≤ 0.5
C4G G17A C34A A43G	0.633
A14U U64C A65G	0.567
C5G G25C C62U	0.721
U28G A70U	0.842
G10A G23A C34G	≤ 0.5
U19C C66U	0.855

Variant	yeast fitness
C5U U35A G44A	0.558
U2G A15G G17A U28A C29U A45C A69C	≤ 0.5
U8A C11U G25A C33A A40U	≤ 0.5
U26C G68C	0.936
C4G U7A U19C A20C C55A G68C	≤ 0.5
C4U U8G A20G U47G A57G	≤ 0.5
A20U G44C A45G	0.596
C22A G68A	0.869
U2C C31G G58A G67U	≤ 0.5
U53G C66U	0.604
A20U C29U C49G C55A C66U	≤ 0.5
C24G A37G U59A C62A G67A	≤ 0.5
G10C A37U	≤ 0.5
A20C A36G G48A C49U	≤ 0.5
A21U C29U C31U U54C A70G	≤ 0.5
U7C C30U C61A	≤ 0.5
C5U A15G A42U	0.703
C5G G18A G25A A42G	≤ 0.5
C30G C34A C49G G50A U64A	0.56
A15C C31A U59C G63A A69G	≤ 0.5
A20U A21U	0.61
G9C C27U U47C C55U C62G A69U	≤ 0.5
U3G U59C	0.888
C5A C11G C30U A36C A42G C61G	≤ 0.5

Variant	yeast fitness
G9A A40G	0.918
G10C C30U G38A	0.531
A14C A45U G50C C66G	≤ 0.5
C30A C46G G52A G56A	0.608
G41A C61U	0.786
G25A C30A A45G U64C	0.984
A15U A36U C60G	≤ 0.5
C29U A43G	0.883
C29U C62U A70U	0.532
U8A C11A A36G C61G	≤ 0.5
A20C C24U G68C	0.542
A20G C27U U28G	0.565
G6A A21C U47A G56A	≤ 0.5
G10A C31U G38C G63A A65G G68C A69G	≤ 0.5
C24U G44C	0.825
C29U G39C	0.65
A36G U53C	0.724
C29G C31G C49G C61G	≤ 0.5
A15G A36G A37G	0.624
C5U C31A U32C A37C G50C A69C	0.731
C31U C46U G51A	0.968
C4U A14C C22U C34U	≤ 0.5
C30A A36U G39A A45G G63U	≤ 0.5
C5U U8C A20G C30A C61A	0.649

Variant	yeast fitness
C27U U47C G68A	0.672
U8C C27G C29A	≤ 0.5
A20G A40U	0.92
U26C G50A	0.932
C5A G25A C33G C46A C66A	≤ 0.5
U8C A21U U32A C55G	0.517
G6C A20G A42C A45C	≤ 0.5
C5U U32C G39A C60U C61G	0.527
U28A U53A	0.6
G10A G17C C30G C33G C61A	0.556
C4A C46U G68A	0.887
C46U G68A	0.9
U13A A14U C49A	≤ 0.5
A14U C62U C66G	≤ 0.5
C5G G25A G56A	0.803
G10A C34U	≤ 0.5
U3C U8C U13C	0.548
G6A A15G C22A	≤ 0.5
C4U C11G C29A U54A U59G	≤ 0.5
G41C C46G U59C C60U	≤ 0.5
A14C U19A	0.602
U32C G39C	0.765
U28G C60A	0.53
A15G U35A G48A A57G C62G	≤ 0.5

Variant	yeast fitness
U3C A14U A37U	≤ 0.5
G10C G12A C22A C24G U53A	≤ 0.5
C11A A15U A21U A36C A37U	0.56
U7A U8A G10C C27G C34G A45C G68U	≤ 0.5
U26A A40C U64G	0.538
C24U C34G U35G G38A A45C	0.646
U35G G38A G52C	0.678
U28C A40U C55A	≤ 0.5
G6C A57U	0.663
C30U U35A G51A	≤ 0.5
C11A A69U	0.734
C27A C31G G44C	≤ 0.5
U2A C5U U8G A20G C34A	≤ 0.5
U2C C11A C22G	0.602
U32C G48A A57C	≤ 0.5
A15U C62U	0.787
G17C A40G A42C A45U U54C	≤ 0.5
G12A C46G	1
U7A A40G	0.73
U13G G25C	0.797
A15U U19A A20G A40U A43U C60G C62U A65G	≤ 0.5
A43U C46A A65C	0.688
C11U A57U C60G G68C	≤ 0.5
C31G A45C A65U	≤ 0.5

Variant	yeast fitness
U8C C31G A42G	0.624
G12A C24A U26A C31A G67A	≤ 0.5
G23A C29U C60U A65U	≤ 0.5
C31G U54G	0.6
C34G G51A C66U	0.649
U13C G48C C49U	0.772
U2G C60A C66G	0.989
A40U A42C G44A G51A A65G	0.542
G17A C24G C27G C62U G67A	≤ 0.5
C30A A40C	0.712
C11G U16C C27G C61U	0.545
U3A A36U A43G G52C G63A G67U A70C	0.557
C11G G17A A37U A70G	≤ 0.5
A43U G56A A57G	0.691
C30U A36U C62G G63A	0.542
C4G G12C	0.676
C29U C61U A70G	0.728
G12A G41C A45C G68A	≤ 0.5
A36C A45C	0.763
U3A U13A C22U C24U	≤ 0.5
C27G U32G A42C C66U	≤ 0.5
U8G U47A	0.602
U28G C29U A45C	≤ 0.5
